For seven compounds, Activity, IC50 and selectivity ratio results are on record in ChEMBL document CHEMBL4118023, “Bioactive Pentacyclic Triterpene Ester Derivatives from Alnus viridis ssp. viridis Bark” (J Nat Prod, 2017).

Series [1] has as its system A549. As to the kind of experiment: Induction of apoptosis in human A549 cells assessed as necrotic cells at cytotoxic IC50 after 24 hrs by Annexin V-FITC/propidium iodide staining based flow cytometry (reference value: 0.71%). Format: functional.
The test system of series [2] is A549. As to the kind of experiment: Cytotoxicity against human A549 cells assessed as reduction in cell viability after 48 hrs by MTT assay. Format: functional, cell-based. The note with it: for pIC50: A549, 48 h. The method in brief: (§1)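 Cells seeded at 1 × 10^4 per well, 24 h at 37 °C, 5% CO2, in RPMI-1640 with 10% FBS, penicillin and streptomycin. Compounds were prepared from DMSO stocks (50 mg/mL) and added at 2.5–50.0 μg/mL for 48 h; DMSO controls. MTT read-out; IC50 taken from a sigmoidal dose–response fit of % viability versus log concentration by nonlinear regression.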
For orientation: Formazan colour is commonly taken as a measure of viable cells.

Series [3] can be described thus: Selectivity index, ratio of IC50 for human MRC5 cells to IC50 for human A375 cells. Format: toxicity. The conditions noted are these: MRC5 cells versus A375 cells, read-out: Ratio IC50. In short, it runs like this:
(§2)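 Selectivity index is the IC50 in noncancerous MRC5 cells divided by the IC50 in the cancer line.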

Another series has as its system MRC5. As to the kind of experiment: Cytotoxicity against human MRC5 cells assessed as reduction in cell viability after 48 hrs by MTT assay. Format: cell-based. The note with it: MRC5, 48 h. In short, it runs like this: as §1
For the next series, the system named is A-375. As to the kind of experiment: Cytotoxicity against human A375 cells assessed as reduction in cell viability after 48 hrs by MTT assay. Format: functional, cell-based. The conditions noted are these: for pIC50: A-375, 48 h. The method in brief:
as §1

The test system of series [4] is A549. As to the kind of experiment: Induction of apoptosis in human A549 cells assessed as live cells at cytotoxic IC50 after 24 hrs by Annexin V-FITC/propidium iodide staining based flow cytometry (reference value: 96.02%). Format: functional.
Series [5] deals with A549. As to the kind of experiment: Induction of apoptosis in human A549 cells assessed as late apoptotic cells at cytotoxic IC50 after 24 hrs by Annexin V-FITC/propidium iodide staining based flow cytometry (reference value: 1.02%). Format: functional. (A flow cytometer gives signals particle by particle.)
Series [6] has as its system A549. As to the kind of experiment: Induction of apoptosis in human A549 cells assessed as early apoptotic cells at cytotoxic IC50 after 24 hrs by Annexin V-FITC/propidium iodide staining based flow cytometry (reference value: 2.25%). Format: functional.
Series [7] is described as follows: Selectivity index, ratio of IC50 for human MRC5 cells to IC50 for human A549 cells. The note with it: MRC5 cells versus A549 cells, read-out: Ratio IC50. Format: toxicity. The method in brief: as §2

pIC50: −log10 of the molar value.

Regarding `C=C(C)[C@@H]1CC[C@]2(C(=O)O)CC[C@]3(C)[C@H](CC[C@@H]4[C@@]5(C)CC[C@H](O)C(C)(C)[C@@H]5CC[C@]43C)[C@@H]12` [BETULINIC ACID], the Activity with A549 [1] came to 1.3%; with A549 [4] it was 90.8%; in the series with A549 [5] it was 2.24%; with A549 [6], 5.66%. Moreover, the pIC50 with A549 [2] was 4.36; in the series with MRC5 it was 4.48; in the series on A-375 it was 4.36. In addition, the selectivity ratio in series [3] and in series [7] was 0.75 in each case.
With `C=C(C)[C@@H]1CC[C@]2(C(=O)O)CC[C@]3(CO)[C@H](CC[C@@H]4[C@@]5(C)C[C@@H](OC(=O)/C=C/c6ccc(O)c(O)c6)[C@H](O)C(C)(C)[C@@H]5CC[C@]43C)[C@@H]12`, the Activity entry in the series on A549 [2] and with A-375 was “Dose-dependent effect” in each case. In addition, the pIC50 in the series on A549 [2] was 4.81; in the series on MRC5, 4.73; in the series on A-375 it was 4.94. Also, the selectivity ratio in [3] is 1.6; in series [7] it was 1.2.
With `C=C(C)[C@@H]1CC[C@]2(C(=O)O)CC[C@]3(COC(=O)/C=C/c4ccc(O)c(O)c4)[C@H](CC[C@@H]4[C@@]5(C)CCC(=O)C(C)(C)[C@@H]5CC[C@]43C)[C@@H]12`, the Activity result in the series on A549 [2] and in the series on A-375 was “Dose-dependent effect” each time. Also, the pIC50 is 4.81 in the series with A549 [2], 5.01 in the series with MRC5 and 5.11 with A-375. For the same compound, the selectivity ratio came out at 1.25 in series [3] and 0.63 in series [7].
Consider `C=C(C)[C@@H]1CC[C@]2(C(=O)O)CC[C@]3(C)[C@H](CC[C@@H]4[C@@]5(C)C[C@@H](OC(=O)/C=C/c6ccc(O)c(O)c6)[C@H](O)C(C)(C)[C@@H]5CC[C@]43C)[C@@H]12`, for which the Activity entry in the series on A549 [2] and with A-375 was “Dose-dependent effect” each time. The pIC50 in the series with A549 [2] is 4.80; with MRC5 it was 5.10; with A-375 it was 5.20. Moreover, the selectivity ratio came out at 1.25 in series [3] and 0.5 in series [7].
Turning to `C=C(C)[C@@H]1CC[C@]2(C(=O)O)CC[C@]3(CO)[C@H](CC[C@@H]4[C@@]5(C)C[C@@H](OC(=O)/C=C/c6ccc(O)c(O)c6)[C@H](OC(=O)/C=C\c6ccc(O)cc6)C(C)(C)[C@@H]5CC[C@]43C)[C@@H]12`, the Activity was 0.93% in the series on A549 [1]; “Dose-dependent effect” in the series with A549 [2]; “Dose-dependent effect” with A-375; 86.87% with A549 [4]; 0.28% in the series with A549 [5]; 11.92% in the series on A549 [6]. In addition, the pIC50 in the series with A549 [2] is 5.30; in the series on MRC5, 5.00; in the series on A-375, 5.42. The selectivity ratio in series [3] was found to be 2.66; in series [7], 2.
For the compound `CC1(C)CC[C@]2(C(=O)O)CC[C@]3(C)C(=CC[C@@H]4[C@@]5(C)C[C@@H](OC(=O)/C=C/c6ccc(O)c(O)c6)[C@H](O)C(C)(C)[C@@H]5CC[C@]43C)[C@@H]2C1`, the Activity result in the series on A549 [2] and in the series with A-375 was “Dose-dependent effect” in each case. In addition, the negative-log IC50 (pIC50) in the series on A549 [2] was 5.33; in the series with MRC5 it was 5.10; with A-375, 4.93. Besides, the selectivity ratio in [3] amounted to 0.67; in series [7], 1.66.
Regarding `C=C(C)[C@@H]1CC[C@]2(C(=O)O)CC[C@]3(CO)[C@H](CC[C@@H]4[C@@]5(C)C[C@@H](OC(=O)/C=C/c6ccc(O)c(O)c6)[C@H](OC(=O)/C=C/c6ccc(O)cc6)C(C)(C)[C@@H]5CC[C@]43C)[C@@H]12`, the Activity entry with A549 [2] and in the series on A-375 was “Dose-dependent effect” each time. Further, the pIC50 in the series with A549 [2] is 5.20; with MRC5, 5.11; in the series with A-375, 5.20. Further, the selectivity ratio in series [3] and in series [7] was 1.25 throughout.

What is called pIC50 is the negative decadic logarithm of the IC50, by convention in mol/L.
